Screening data as filed in PubChem.
PREPL inhibitor: inhibitors of human prolyl oligopeptidase-like enzyme PREPL; 0.68% of 320,000 active; inhibition, % at 5.96 µM; Q4J6C6; AID 2751; recombinant PREPL, fluorescence polarization activity-based probe; in the data active means inhibition above about 43%;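 further: 0% = enzyme with DMSO and 100% = wells lacking enzyme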
Rin1 Abl inh: inhibitors of human Rin1-Abl protein interaction; P00519+Q13671; TR-FRET Rin1/Abl binding, biochemical; inhibition, % at 7.35 µM; 0.4% of 360,000 active; AID 588664; in the data active means inhibition above about 5%, passing the limit was not always enough
UBC13 polyUb: inhibitors of human UBC13 polyubiquitin chain formation; P61088; AID 485273; inhibition, % at 20 µM; 0.47% of 330,000 active; TR-FRET; in the data active means inhibition above about 45%, passing the limit was not always enough; inconclusive means no clear call, values can overlap the other calls
Target sequence (P61088 whole entry, looked up): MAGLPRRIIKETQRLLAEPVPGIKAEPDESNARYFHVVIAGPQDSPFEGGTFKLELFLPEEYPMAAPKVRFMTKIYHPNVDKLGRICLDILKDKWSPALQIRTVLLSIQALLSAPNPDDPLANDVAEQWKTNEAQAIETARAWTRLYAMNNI
RBBP9 inhibitor: inhibitors of human serine hydrolase RBBP9. 0.2% of 220,000 active. O75884. AID 1515. recombinant RBBP9, FP-Rh probe fluorescence polarization. inhibition, % at 7.94 µM;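 active means inhibition above the campaign mean of all tested compounds plus 3 SD, cut at about 14% in these data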;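 further: plate controls were DMSO wells with RBBP9 for no effect and wells lacking RBBP9 protein for full effect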
Target sequence (O75884 whole entry, looked up): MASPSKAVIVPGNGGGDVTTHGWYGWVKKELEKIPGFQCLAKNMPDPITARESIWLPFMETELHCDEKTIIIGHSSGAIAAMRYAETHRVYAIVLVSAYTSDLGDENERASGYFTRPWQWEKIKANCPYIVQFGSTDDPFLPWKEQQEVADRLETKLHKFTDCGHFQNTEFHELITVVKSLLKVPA
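Measured by – fluorescence polarization · Test system – RBBP9 protein · Input – 2.5 µM RBBP9 dispensing solution, before mixing · Measure – percent inhibition from mP, scaled between DMSO and no-protein wells · Benchmarks – DMSO-treated enzyme wells and wells lacking RBBP9 · Times – preincubation 30 min plus labeling 45 min at 25 °C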
SUMO HTRF inh: SUMOylation inhibition; P63279; HTRF SUMOylation assay, SAE1/SAE2 + UBC9, in vitro; inhibition, % at 35 µM; 0.36% of 290,000 active; in the data active means inhibition above about 50%, passing the limit was not always enough; inconclusive means no clear call, values can overlap the other calls
ALR H2O2 inh: blocks human ALR sulfhydryl oxidase activity. P55789. purified ALR, DTT oxidation, H2O2 HRP-luminol luminescence. inhibition, % (test concentration not listed). 3.8% of 290,000 active. AID 485317;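 active means mean replicate inhibition above about 79%, with every replicate also reaching it, limit read from the data; inconclusive means only one of the two criteria met; inactive means mean below limit and not every replicate reaching it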
Target sequence (P55789 whole entry, looked up): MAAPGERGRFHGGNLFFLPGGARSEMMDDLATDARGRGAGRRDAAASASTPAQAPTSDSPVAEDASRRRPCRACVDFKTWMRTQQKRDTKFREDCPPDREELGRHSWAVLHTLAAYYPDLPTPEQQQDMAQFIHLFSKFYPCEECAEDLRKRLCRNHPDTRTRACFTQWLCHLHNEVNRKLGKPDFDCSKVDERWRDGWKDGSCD
Casp3 UBC13 ctr: counter-screen for UBC13 inhibitors: human caspase-3 inhibition; 4% of 1,400 active; inhibition, % at 20 µM; shares compounds with UBC13 polyUb; Recombinant caspase-3, Caspase-Glo 3/7 luminescence, 60 min;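 active means mean inhibition across replicates above about 26%, limit read from the data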;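 further: plate controls were DMSO with caspase-3 for no effect and DMSO wells lacking enzyme for full effect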
UBC13 confirm: human UBC13 polyubiquitin inhibition, confirmed; shares compounds with UBC13 polyUb; UBC13 polyubiquitination, TR-FRET, biochemical; inhibition, % at 10 µM; 68% of 1,400 active; AID 488859; in the data active means inhibition above about 45%; inconclusive means no clear call, values can overlap the other calls
Numbers without * were called inactive; u = inconclusive; x = not tested or not shown. Most compounds without a hit are left out; they make up all but 4.3% or so of the library.

SMILES	PREPL inhibitor	Rin1 Abl inh	UBC13 polyUb	RBBP9 inhibitor	SUMO HTRF inh	ALR H2O2 inh	Casp3 UBC13 ctr	UBC13 confirm
O=C(NCC1CCN(Cc2ccc(Cl)cc2)CC1)C1CCCN(c2ncnc3c2nc2n3CCCCC2)C1 (centres undefined)	24	3	78*	x	2	1	-1	101*
O=C(CCCCCN1C(=O)c2ccccc2C1=O)NCCc1nc2ccccc2[nH]1	11	-5	56*	-5	11	-12	0	53*
CCOC(=O)C1CCN(S(=O)(=O)c2ccc(OC)c(Cl)c2)CC1	12	1	0	-2	1	1	x	x
COc1ccnc2c1c(=O)n(Cc1ccc(F)cc1)c(=O)n2C	-13	0	57*	x	x	x	0	67*
Cc1onc(-c2ccccc2)c1C(=O)Nc1cccc2nsnc12	5	0	49*	5	1	-3	1	45
Nc1nc(Cl)nc2ccc(Br)cc12	-1	-16	49*	-8	10	-11	-3	u
COc1ccc(-c2cc(C#N)nc(N3CCNCC3)n2)cc1	-60	0	98*	-4	8	x	-3	74*
CC(C)(c1ccccc1)c1ccc(OCC(O)CNC2CCN(Cc3ccccc3)CC2)cc1 (centres undefined)	6	0	63*	-1	6	-9	-1	70*
COc1cccc(/C=C2/Sc3ccc(C(=O)NCCN4CCCCCC4)cc3NC2=O)c1	-19	-3	66*	x	8	-8	1	92*
Cc1ccc(NC(=O)C[n+]2ccn(C3=C([O-])c4ccccc4C3=O)c2)cc1	35	-4	74*	3	-3	-5	4	65*
C[C@@H]1CC[C@]2(O[C@H](CCO)C[C@H](O)[C@H]2O)O1	4	-3	-28	x	x	x	x	x
Cc1cccc(NC(=S)NNC(=O)c2ccccc2Br)c1	-2	3	-16	-12	-150	u	x	x
Cc1cc2nc(Cl)c(Cl)nc2cc1C	-7	-2	47*	-2	21	-1	7	7
CCNC(=O)C1(C)CCCN(CCOc2ccc(Cl)cc2)C1 (centres undefined)	x	1	x	x	x	x	x	x
COc1cc(C2C(C#N)=C(N)Oc3n[nH]c(-c4cccs4)c32)cc(OC)c1O (centres undefined)	0	3	84*	1	-5	89*	0	88*
Cc1ccc(N(C(=O)c2snc(C(N)=O)c2N)C(C(=O)NC2CCCC2)c2ccco2)cc1 (centres undefined)	x	-1	80*	x	-14	x	-4	92*
O=C(NC(=S)Nc1ccc(N2CCCC2)cc1)c1ccccc1[N+](=O)[O-]	3	0	-4	-12	-9	-2	x	x
C=CCn1c(SCC(=O)N(C)c2c(N)n(Cc3ccccc3)c(=O)[nH]c2=O)nnc1-c1ccccc1OC	-2	-1	-11	x	1	-1	x	x
O=C(NC(=S)Nc1cccc2ncccc12)c1ccco1	1	2	-12	-8	20	-27	x	x
CCCS(=O)(=O)NC(=O)C1(C)CCN(C(=O)c2cncc(Br)c2)C1 (centres undefined)	x	-3	x	x	x	x	x	x
Cc1ccc(N(C(=O)c2snc(C(N)=O)c2N)C(C(=O)NC2CCCC2)c2ccc(C)o2)cc1 (centres undefined)	3	3	64*	x	3	1	-1	71*
Cc1ccc(Nc2cc(C)c3c(O)cccc3n2)cc1C	24	-3	14	-2	-4	35	x	x
NCCCn1c(C(=O)c2cc(Cl)c(N)c(Cl)c2)c2ccc(C(F)(F)F)cc2[n+]1[O-]	21	-8	103*	x	x	29	1	111*
CCNC(=O)C1(C)CCN(C(=O)c2cccc(C#N)c2)C1 (centres undefined)	x	2	x	x	x	x	x	x
O=C(O)c1cccc(O)c1O	-3	5	-20	x	x	3	x	x
SMILES	PREPL inhibitor	Rin1 Abl inh	UBC13 polyUb	RBBP9 inhibitor	SUMO HTRF inh	ALR H2O2 inh	Casp3 UBC13 ctr	UBC13 confirm
COc1ccccc1NC(=O)Nc1nc(C(C)(C)C)cs1	-1	0	53*	-6	-14	7	-2	55*
CCOc1ccc(N(C(=O)c2snc(C(N)=O)c2N)C(CC)C(=O)NC2CCCC2)cc1 (centres undefined)	-1	0	78*	x	12	x	3	82*
CCOC(=O)C1CCCN(C(=O)c2ccc3nc(-c4cccc(OC)c4)oc3c2)C1 (centres undefined)	-16	4	4	x	-4	2	x	x
Cn1c(SCC(=O)c2ccc(F)cc2)ncc(C(=O)Nc2ccccc2)c1=O	-7	1	58*	x	x	-17	79*	69*
COc1cccc(NC(=O)c2cnc(SCC(=O)NCc3ccc4c(c3)OCO4)n(C)c2=O)c1	-18	7	56*	x	x	-21	98*	50*
O=C(c1ccc(CS(=O)(=O)c2ccc(Br)cc2)o1)N1CCCCCC1	3	-1	7	-1	-7	-30	x	x
C#CCOCCOCCOCCNc1nc(N2CCN(C(=O)CCCCCCCCCCNC(=O)[C@H]([C@@H](C)CC)n3cc(CCCCCN)nn3)CC2)nc(N2CCN(C(=O)CCCCCCCCCCNC(=O)[C@H](CCCCN)n3cc(CCCC(=O)O)nn3)CC2)n1	29	4	114*	x	x	-8	-2	105*
CCOc1ccccc1NC(=O)CN1C(=O)CSC(C)C1=O (centres undefined)	9	-5	10	4	11	x	x	x
Cc1oc2cc(O)cc(C)c2c(=O)c1-c1cnn(-c2ccccc2)c1	-13	-1	7	3	16	x	x	x
CCN(CC)CCNC(=O)c1cc2c(=O)n(CC)c3ccccc3c2s1	-14	-6	57*	x	4	-2	0	62*
COC(=O)C1=C(C)N(Cc2ccccc2)C(=NCc2ccc(OC)cc2)N[C@H]1c1cccc(F)c1	-22	0	74*	x	2	-25	3	66*
